Data as given in ChEMBL document CHEMBL4270642, “Boronic ester-linked macrocyclic lipopeptides as serine protease inhibitors targeting Escherichia coli type I signal peptidase” (Eur J Med Chem, 2018).
pIC50: −log10 of the molar value. ≈ marks a conversion by molar mass, not a printed value.

Tests used:
[1] = target: Signal peptidase I (Escherichia coli K-12) (UniProt P00803); test: Inhibition of Escherichia coli type 1 signal peptidase lepB assessed as residual activity at 5 uM preincubated for 10 mins followed by Dabcyl-VGGTATAYGAFSRPGLE-(EDANS)-OH substrate addition measured after 2 hrs by FRET based assay (reference value: 100%)
Sequence of Signal peptidase I (Escherichia coli K-12) (P00803 whole entry): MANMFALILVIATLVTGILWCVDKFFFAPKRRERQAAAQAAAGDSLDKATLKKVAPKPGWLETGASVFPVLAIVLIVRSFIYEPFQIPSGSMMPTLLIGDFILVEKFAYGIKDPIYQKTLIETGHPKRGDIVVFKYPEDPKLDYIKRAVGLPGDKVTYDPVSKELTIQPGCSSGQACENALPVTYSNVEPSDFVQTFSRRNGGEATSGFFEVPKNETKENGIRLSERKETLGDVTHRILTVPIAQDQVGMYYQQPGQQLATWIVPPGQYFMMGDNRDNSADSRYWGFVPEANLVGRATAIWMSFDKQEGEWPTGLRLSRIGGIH
In short: (§1)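 EcLepB (about 50 nM estimated) preincubated 10 min with compound. Reaction started with Dabcyl/EDANS FRET peptide at 8 µM final (Km 20 µM). Fluorescence followed continuously at 535 nm, 22 °C, for 2 h. Cleavage rates plotted against inhibitor concentration; IC50 from non-linear regression of sigmoidal dose-response curves.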

[2] = target: Signal peptidase I (Escherichia coli K-12) (UniProt P00803); test: Inhibition of Escherichia coli type 1 signal peptidase lepB assessed as residual activity at 0.0195 uM preincubated for 10 mins followed by Dabcyl-VGGTATAYGAFSRPGLE-(EDANS)-OH substrate addition measured after 2 hrs by FRET based assay (reference value: 100%); in short: as §1
[3] = target: Signal peptidase I (Escherichia coli K-12) (UniProt P00803); test: Inhibition of Escherichia coli type 1 signal peptidase lepB assessed as residual activity at 0.0012 uM preincubated for 10 mins followed by Dabcyl-VGGTATAYGAFSRPGLE-(EDANS)-OH substrate addition measured after 2 hrs by FRET based assay (reference value: 100%); in short: as §1
[4] = target: Signal peptidase I (Escherichia coli K-12) (UniProt P00803); test: Inhibition of Escherichia coli type 1 signal peptidase lepB assessed as residual activity at 1.25 uM preincubated for 10 mins followed by Dabcyl-VGGTATAYGAFSRPGLE-(EDANS)-OH substrate addition measured after 2 hrs by FRET based assay (reference value: 100%); in short: as §1
Klebsiella pneumoniae = test: Antibacterial activity against Klebsiella pneumoniae ATCC 13883 after 16 to 20 hrs by broth microdilution method; assay type: functional
In short: (§2)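 Broth microdilution in cation-adjusted Mueller-Hinton II per EUCAST/CLSI; two-fold compound series 64 down to 0.25 µg/mL final. Inoculum from fresh colonies (non-selective agar, 18-24 h, 35 ± 2 °C), adjusted to 0.5 McFarland, diluted to about 5 × 10^5 CFU/mL final. Static incubation 16-20 h at 35 ± 2 °C; MIC read visually as complete growth inhibition against medium-only wells.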

[5] = Hemolytic activity in human RBC at 100 uM after 45 mins by spectrophotometric method relative to control; assay type: ADME, cell-based, Erythrocyte; details: red blood cells (erythrocytes), read-out: Activity
In short: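 Heparinized human blood; red cells washed three times in Tyrode buffer pH 7.4. Compound at 100 µM final with 1% DMSO and 50% RBC, shaken (250 rpm) 45 min at 37 °C. Cells pelleted (1000 × g, 10 min); supernatant haemoglobin at 540 nm. Percent lysis relative to buffer-only and 2% Triton X-100 controls.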

Escherichia coli [6] = test: Antibacterial activity against Escherichia coli D22 CGSG 5163 harboring Ips mutant after 16 to 20 hrs by broth microdilution method; assay type: functional
In short: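 Broth microdilution in cation-adjusted Mueller-Hinton II broth, following EUCAST and CLSI guidelines. Two-fold series at final concentrations 64 down to 0.25 µg/mL, with medium-only and growth controls. Inoculum from fresh colonies (18-24 h, 35 °C ± 2 °C) adjusted to 0.5 McFarland, final ≈5 × 10^5 CFU/mL. Plates incubated unshaken 16-20 h at 35 °C ± 2 °C. MIC read visually as complete inhibition of growth.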

[7] = target: Signal peptidase I (Escherichia coli K-12) (UniProt P00803); test: Inhibition of Escherichia coli type 1 signal peptidase lepB assessed as residual activity at 0.0024 uM preincubated for 10 mins followed by Dabcyl-VGGTATAYGAFSRPGLE-(EDANS)-OH substrate addition measured after 2 hrs by FRET based assay (reference value: 100%); in short: as §1
[8] = target: Signal peptidase I (Escherichia coli K-12) (UniProt P00803); test: Inhibition of Escherichia coli type 1 signal peptidase lepB assessed as residual activity at 0.625 uM preincubated for 10 mins followed by Dabcyl-VGGTATAYGAFSRPGLE-(EDANS)-OH substrate addition measured after 2 hrs by FRET based assay (reference value: 100%); in short: as §1
Staphylococcus aureus = test: Antibacterial activity against Staphylococcus aureus ATCC 29213 after 16 to 20 hrs by broth microdilution method; assay type: functional; in short: as §2
[9] = target: Signal peptidase I (Escherichia coli K-12) (UniProt P00803); test: Inhibition of Escherichia coli type 1 signal peptidase lepB assessed as residual activity at 0.3125 uM preincubated for 10 mins followed by Dabcyl-VGGTATAYGAFSRPGLE-(EDANS)-OH substrate addition measured after 2 hrs by FRET based assay (reference value: 100%); in short: as §1
Escherichia coli [10] = test: Antibacterial activity against tolC deficient Escherichia coli CH3130 after 16 to 20 hrs by broth microdilution method; assay type: functional; in short: as §2
[11] = target: Signal peptidase I (Escherichia coli K-12) (UniProt P00803); test: Inhibition of Escherichia coli type 1 signal peptidase lepB assessed as residual activity at 0.0781 uM preincubated for 10 mins followed by Dabcyl-VGGTATAYGAFSRPGLE-(EDANS)-OH substrate addition measured after 2 hrs by FRET based assay (reference value: 100%); in short: as §1
Signal peptidase I = Signal peptidase I (Escherichia coli K-12, UniProt P00803); test: Inhibition of Escherichia coli type 1 signal peptidase lepB preincubated for 10 mins followed by Dabcyl-VGGTATAYGAFSRPGLE-(EDANS)-OH substrate addition measured after 2 hrs by FRET based assay; in short: as §1
Sequence of Signal peptidase I (P00803 whole entry): as above

Escherichia coli [12] = test: Antibacterial activity against Escherichia coli ATCC 25922 after 16 to 20 hrs by broth microdilution method; assay type: functional; in short: as §2
[13] = target: Signal peptidase I (Escherichia coli K-12) (UniProt P00803); test: Inhibition of Escherichia coli type 1 signal peptidase lepB assessed as residual activity at 0.0006 uM preincubated for 10 mins followed by Dabcyl-VGGTATAYGAFSRPGLE-(EDANS)-OH substrate addition measured after 2 hrs by FRET based assay (reference value: 100%); in short: as §1
HepG2 = test: Cytotoxicity against human HepG2 cells after 72 hrs by FMSA; assay type: cell-based; details: HepG2, 72 h
In short: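 HepG2 (ATCC) grown in EMEM with 10% FBS, pen/strep, 2 mM L-glutamine, used up to 20 passages. Seeded at 1000 cells/well, cultured overnight, then dosed acoustically from DMSO stocks. Eight two-fold dilutions in duplicate from top 64 or 32 µM; 72 h at 37 °C, 5% CO2. Fluorescein diacetate hydrolysis read at ex 485/em 530 nm; IC50 by non-linear regression.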

[14] = target: Signal peptidase I (Escherichia coli K-12) (UniProt P00803); test: Inhibition of Escherichia coli type 1 signal peptidase lepB assessed as residual activity at 2.5 uM preincubated for 10 mins followed by Dabcyl-VGGTATAYGAFSRPGLE-(EDANS)-OH substrate addition measured after 2 hrs by FRET based assay (reference value: 100%); in short: as §1
[15] = target: Signal peptidase I (Escherichia coli K-12) (UniProt P00803); test: Inhibition of Escherichia coli type 1 signal peptidase lepB assessed as residual activity at 0.0049 uM preincubated for 10 mins followed by Dabcyl-VGGTATAYGAFSRPGLE-(EDANS)-OH substrate addition measured after 2 hrs by FRET based assay (reference value: 100%); in short: as §1
[16] = target: Signal peptidase I (Escherichia coli K-12) (UniProt P00803); test: Inhibition of Escherichia coli type 1 signal peptidase lepB assessed as residual activity at 0.0098 uM preincubated for 10 mins followed by Dabcyl-VGGTATAYGAFSRPGLE-(EDANS)-OH substrate addition measured after 2 hrs by FRET based assay (reference value: 100%); in short: as §1
[17] = target: Signal peptidase I (Escherichia coli K-12) (UniProt P00803); test: Inhibition of Escherichia coli type 1 signal peptidase lepB assessed as residual activity at 0.0391 uM preincubated for 10 mins followed by Dabcyl-VGGTATAYGAFSRPGLE-(EDANS)-OH substrate addition measured after 2 hrs by FRET based assay (reference value: 100%); in short: as §1
Acinetobacter baumannii = test: Antibacterial activity against Acinetobacter baumannii ATCC 19606 after 16 to 20 hrs by broth microdilution method; assay type: functional; details: ATCC 19606 = CIP 70.34 = JCM 6841; in short: as §2
[18] = target: Signal peptidase I (Escherichia coli K-12) (UniProt P00803); test: Inhibition of Escherichia coli type 1 signal peptidase lepB assessed as residual activity at 10 uM preincubated for 10 mins followed by Dabcyl-VGGTATAYGAFSRPGLE-(EDANS)-OH substrate addition measured after 2 hrs by FRET based assay (reference value: 100%); in short: as §1
Pseudomonas aeruginosa [19] = test: Antibacterial activity against Pseudomonas aeruginosa PAO1 after 16 to 20 hrs by broth microdilution method; assay type: functional; in short: as §2
Pseudomonas aeruginosa [20] = test: Antibacterial activity against efflux defective Pseudomonas aeruginosa PAO750 after 16 to 20 hrs by broth microdilution method; assay type: functional; in short: as §2
[21] = target: Signal peptidase I (Escherichia coli K-12) (UniProt P00803); test: Inhibition of Escherichia coli type 1 signal peptidase lepB assessed as residual activity at 0.1563 uM preincubated for 10 mins followed by Dabcyl-VGGTATAYGAFSRPGLE-(EDANS)-OH substrate addition measured after 2 hrs by FRET based assay (reference value: 100%); in short: as §1

Row | SMILES | Activity [1] | Activity [2] | Activity [3] | Activity [4] | MIC (Klebsiella pneumoniae) | hemolysis at 0.75 h, 100 µM [5] | MIC (Escherichia coli [6]) | Activity [7] | Activity [8] | MIC (Staphylococcus aureus) | Activity [9] | MIC (Escherichia coli [10]) | Activity [11] | pIC50 (Signal peptidase I) | MIC (Escherichia coli [12]) | pIC50 (HepG2) | Activity [14] | Activity [15] | Activity [16] | Activity [17] | also measured
1 | CCCCCCc1ccc(-c2ccc(C(=O)N[C@@H](CCCN)C(=O)N[C@H](C(=O)N[C@@H](C)C(=O)N[C@H]3Cc4cn(nn4)CCO[C@@H]4C[C@@H]5OB(O[C@@H]5C4)[C@H](C)NC3=O)[C@@H](C)O)cc2)cc1 | 4% | 84.3% | 90.7% | 42.2% | 8 µg/mL (≈ 9.03 µM) | 10.6% | 4 µg/mL (≈ 4.52 µM) | 90.6% | 27.1% | 2 µg/mL (≈ 2.26 µM) | 39.1% | 4 µg/mL (≈ 4.52 µM) | 65.2% | 6.76 | 16 µg/mL (≈ 18.1 µM) | 5.10 | 27.1% | 91% | 94.3% | 77.8% | Activity [13]: 95.3%; MIC (Acinetobacter baumannii): 8 µg/mL (≈ 9.03 µM); Activity [18]: -2.5%; MIC (Pseudomonas aeruginosa [19]): 64 µg/mL (≈ 72.2 µM); MIC (Pseudomonas aeruginosa [20]): 32 µg/mL (≈ 36.1 µM); Activity [21]: 57.6%
2 | CCCCCCc1ccc(-n2cc(C(=O)N[C@@H](CCCN)C(=O)N[C@H](C(=O)N[C@@H](C)C(=O)N[C@H]3Cc4cn(nn4)CCO[C@@H]4C[C@@H]5OB(O[C@@H]5C4)[C@H](C)NC3=O)[C@@H](C)O)ccc2=O)cc1 | 15.8% | 111% | 109% | 24.3% | > 64 µg/mL | 0.03% | > 64 µg/mL | 101% | 32.6% | 64 µg/mL (≈ 70.9 µM) | 59.3% | > 64 µg/mL | 95.3% | 6.31 | > 64 µg/mL | < 4.19 | 17.3% | 101% | 98.8% | 98.3% | MIC (Acinetobacter baumannii): > 64 µg/mL; Activity [18]: 17%; MIC (Pseudomonas aeruginosa [19]): > 64 µg/mL; MIC (Pseudomonas aeruginosa [20]): > 64 µg/mL; Activity [21]: 90%
3 | C[C@@H]1NC(=O)[C@@H](NC(=O)[C@H](C)NC(=O)[C@@H](NC(=O)[C@H](CCCN)NC(=O)C#Cc2ccc(-c3ccccc3)cc2)[C@@H](C)O)Cc2cn(nn2)CCO[C@@H]2C[C@@H]3OB1O[C@@H]3C2 | 13.5% | 98.2% | 103% | 22.5% | > 64 µg/mL | 0.01% | > 64 µg/mL | 106% | 25.8% | 32 µg/mL (≈ 38.8 µM) | 30% | > 64 µg/mL | 73.1% | 6.64 | > 64 µg/mL | 4.55 | 17.8% | 97.1% | 99% | 89.3% | MIC (Acinetobacter baumannii): > 64 µg/mL; Activity [18]: 6.8%; MIC (Pseudomonas aeruginosa [19]): > 64 µg/mL; MIC (Pseudomonas aeruginosa [20]): > 64 µg/mL; Activity [21]: 58.2%
